According to ChEMBL document CHEMBL4382285, “Discovery of Novel Retigabine Derivatives as Potent KCNQ4 and KCNQ5 Channel Agonists with Improved Specificity” (ACS Med Chem Lett, 2019):
Active and inactive are the calls of the source. The calls are words filed in the database; no cut-off is given here.

How the values were obtained:
Assay type in all cases: cell-based
[1] = biological target: T1, Potassium voltage-gated channel subfamily KQT member 4 (Homo sapiens) (UniProt P56696); assay: Activity at human KCNQ4 expressed in CHOK1 cells assessed as ratio of amplitude of outward current in presence of test compound to amplitude of outward current in absence of test compound at 10 uM at -10 mV by whole cell patch clamp assay
T1 sequence (whole entry): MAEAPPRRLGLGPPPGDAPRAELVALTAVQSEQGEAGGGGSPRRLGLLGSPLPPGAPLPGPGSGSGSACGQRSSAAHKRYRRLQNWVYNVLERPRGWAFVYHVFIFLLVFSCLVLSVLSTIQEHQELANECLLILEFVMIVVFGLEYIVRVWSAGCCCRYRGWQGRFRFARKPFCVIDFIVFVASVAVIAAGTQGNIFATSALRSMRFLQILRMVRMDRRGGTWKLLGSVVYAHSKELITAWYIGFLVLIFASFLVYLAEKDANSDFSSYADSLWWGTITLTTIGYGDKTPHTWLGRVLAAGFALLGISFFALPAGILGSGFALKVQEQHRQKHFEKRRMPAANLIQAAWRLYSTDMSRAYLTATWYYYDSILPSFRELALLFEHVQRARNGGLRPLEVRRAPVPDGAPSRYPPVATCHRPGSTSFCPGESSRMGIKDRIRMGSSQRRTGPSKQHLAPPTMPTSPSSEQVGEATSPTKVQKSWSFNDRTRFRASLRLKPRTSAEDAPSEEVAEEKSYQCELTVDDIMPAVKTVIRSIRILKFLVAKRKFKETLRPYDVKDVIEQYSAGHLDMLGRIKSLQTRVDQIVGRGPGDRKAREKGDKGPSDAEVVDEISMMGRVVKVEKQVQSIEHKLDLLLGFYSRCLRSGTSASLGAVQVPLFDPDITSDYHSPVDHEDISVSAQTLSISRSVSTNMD
Method in brief: (§1)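 CHO-K1 cells expressing the channel, whole-cell voltage clamp, compound at 10 μM. Read-out is the outward current ratio I/I0 with and without compound, taken at −10 mV. I/I0 > 1 counts as activation and < 1 as inhibition. More than four cells per compound.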

[2] = biological target: T2, Potassium voltage-gated channel subfamily KQT member 5 (Homo sapiens, UniProt Q9NR82); assay: Activity at human KCNQ5 expressed in CHOK1 cells assessed as ratio of amplitude of outward current in presence of test compound to amplitude of outward current in absence of test compound at 10 uM at -10 mV by whole cell patch clamp assay; method in brief: as §1
[3] = biological target: T1, Potassium voltage-gated channel subfamily KQT member 4 (Homo sapiens); assay: (§2) Activation of human homomeric KCNQ4 expressed in CHOK1 cells at -10 mV by whole cell patch clamp assay
Method in brief: (§3)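 Whole-cell voltage clamp of CHO-K1 cells expressing homomeric KCNQ4. Holding potential −80 mV with depolarizing steps; current read at −10 mV before and after compound at several concentrations. EC50 derived from the concentration–response relationship, with the Hill coefficient reported.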

[4] = biological target: T3, Potassium voltage-gated channel subfamily KQT member 4 (Homo sapiens, UniProt P56696); assay: as §2; method in brief: as §3
T3 sequence (P56696 whole entry): T1 sequence (whole entry)

[5] = biological target: Potassium voltage-gated channel subfamily KQT member 2 (Rattus norvegicus) (UniProt O88943); assay: Activity at rat homomeric KCNQ2 expressed in CHOK1 cells assessed as effect on current amplitude up to 30 uM at -10 mV by whole cell patch clamp assay
Method in brief: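 CHO-K1 cells expressing homomeric KCNQ2, recorded by whole-cell voltage clamp. Holding potential −80 mV with step depolarizations; current amplitude at −10 mV compared before and after compound across 1–30 μM, reported as percent change in current.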

[6] = biological target: Potassium voltage-gated channel subfamily KQT member 2 (Rattus norvegicus) (UniProt O88943); assay: Activity at rat KCNQ2 expressed in CHOK1 cells assessed as ratio of amplitude of outward current in presence of test compound to amplitude of outward current in absence of test compound at 10 uM at +60 mV by whole cell patch clamp assay
Method in brief: (§4)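 CHO-K1 cells individually transfected with a single KCNQ subtype; whole-cell voltage clamp. Held at −80 mV, stepped from −90 to +60 mV in 10 mV increments (1500 ms), then to −120 mV for 500 ms. Outward current at −10 or +60 mV measured before (I0) and after (I) 10 μM compound; I/I0 >1 counts as activation. More than four cells per compound.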

[7] = biological target: T4, Potassium voltage-gated channel subfamily KQT member 3 (Rattus norvegicus) (UniProt O88944); assay: Activity at rat KCNQ3 expressed in CHOK1 cells assessed as ratio of amplitude of outward current in presence of test compound to amplitude of outward current in absence of test compound at 10 uM at +60 mV by whole cell patch clamp assay; method in brief: as §4
T4 sequence (whole entry): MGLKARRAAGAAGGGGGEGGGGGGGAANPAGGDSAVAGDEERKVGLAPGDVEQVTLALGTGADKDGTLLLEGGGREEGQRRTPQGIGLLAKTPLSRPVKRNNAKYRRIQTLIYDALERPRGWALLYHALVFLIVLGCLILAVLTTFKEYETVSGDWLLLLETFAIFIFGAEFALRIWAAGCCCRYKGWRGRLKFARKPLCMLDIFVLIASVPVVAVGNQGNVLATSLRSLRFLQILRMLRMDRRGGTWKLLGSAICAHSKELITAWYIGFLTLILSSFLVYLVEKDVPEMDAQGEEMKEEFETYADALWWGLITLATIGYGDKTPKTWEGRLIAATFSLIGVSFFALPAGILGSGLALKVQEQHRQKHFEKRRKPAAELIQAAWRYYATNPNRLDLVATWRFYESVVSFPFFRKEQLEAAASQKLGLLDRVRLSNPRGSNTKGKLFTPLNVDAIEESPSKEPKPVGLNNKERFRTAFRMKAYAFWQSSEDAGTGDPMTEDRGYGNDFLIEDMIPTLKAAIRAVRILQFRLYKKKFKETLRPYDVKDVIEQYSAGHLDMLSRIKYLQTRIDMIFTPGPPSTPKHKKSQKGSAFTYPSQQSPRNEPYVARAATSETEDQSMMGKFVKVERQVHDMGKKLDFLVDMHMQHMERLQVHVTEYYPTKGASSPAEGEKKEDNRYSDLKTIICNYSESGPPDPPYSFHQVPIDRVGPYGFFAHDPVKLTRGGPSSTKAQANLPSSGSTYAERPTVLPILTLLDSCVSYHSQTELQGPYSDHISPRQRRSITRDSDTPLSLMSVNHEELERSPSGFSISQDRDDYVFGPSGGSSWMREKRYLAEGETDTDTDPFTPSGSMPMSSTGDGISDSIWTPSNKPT

[8] = biological target: T1, Potassium voltage-gated channel subfamily KQT member 4 (Homo sapiens); assay: Activity at human KCNQ4 expressed in CHOK1 cells assessed as ratio of amplitude of outward current in presence of test compound to amplitude of outward current in absence of test compound at 10 uM at +60 mV by whole cell patch clamp assay; method in brief: as §4
[9] = biological target: T2, Potassium voltage-gated channel subfamily KQT member 5; assay: Activity at human KCNQ5 expressed in CHOK1 cells assessed as ratio of amplitude of outward current in presence of test compound to amplitude of outward current in absence of test compound at 10 uM at +60 mV by whole cell patch clamp assay; method in brief: as §4
[10] = biological target: Potassium voltage-gated channel subfamily KQT member 2 (Rattus norvegicus) (UniProt O88943); assay: Effect on voltage-dependent activation of rat KCNQ2 expressed in CHOK1 cells assessed as negative shift in current activation curve at 10 uM by whole cell patch clamp assay

Potassium voltage-gated channel subfamily KQT member 2 (Rattus norvegicus), sequence (O88943 whole entry): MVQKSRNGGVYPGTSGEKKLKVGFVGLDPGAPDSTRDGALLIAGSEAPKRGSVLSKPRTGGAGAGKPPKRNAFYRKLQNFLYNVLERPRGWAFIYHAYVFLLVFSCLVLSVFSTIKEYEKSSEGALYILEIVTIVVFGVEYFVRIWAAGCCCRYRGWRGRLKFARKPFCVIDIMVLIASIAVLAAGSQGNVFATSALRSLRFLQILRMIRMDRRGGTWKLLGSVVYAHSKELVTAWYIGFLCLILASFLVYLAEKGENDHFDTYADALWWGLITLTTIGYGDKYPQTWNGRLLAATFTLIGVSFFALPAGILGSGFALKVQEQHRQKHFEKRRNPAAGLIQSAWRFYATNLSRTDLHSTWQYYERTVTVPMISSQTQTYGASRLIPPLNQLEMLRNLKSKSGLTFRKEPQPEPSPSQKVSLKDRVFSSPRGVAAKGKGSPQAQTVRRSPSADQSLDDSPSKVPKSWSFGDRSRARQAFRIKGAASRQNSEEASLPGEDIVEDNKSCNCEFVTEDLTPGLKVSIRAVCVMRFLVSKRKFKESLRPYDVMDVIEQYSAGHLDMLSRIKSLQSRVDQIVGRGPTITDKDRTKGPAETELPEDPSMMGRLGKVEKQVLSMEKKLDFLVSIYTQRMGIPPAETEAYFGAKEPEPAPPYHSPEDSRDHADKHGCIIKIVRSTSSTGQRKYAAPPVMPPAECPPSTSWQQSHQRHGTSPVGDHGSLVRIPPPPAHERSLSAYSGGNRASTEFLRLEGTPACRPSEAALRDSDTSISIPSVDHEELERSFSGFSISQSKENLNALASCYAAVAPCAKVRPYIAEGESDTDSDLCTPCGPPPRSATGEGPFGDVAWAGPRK
T2 sequence (Q9NR82 whole entry): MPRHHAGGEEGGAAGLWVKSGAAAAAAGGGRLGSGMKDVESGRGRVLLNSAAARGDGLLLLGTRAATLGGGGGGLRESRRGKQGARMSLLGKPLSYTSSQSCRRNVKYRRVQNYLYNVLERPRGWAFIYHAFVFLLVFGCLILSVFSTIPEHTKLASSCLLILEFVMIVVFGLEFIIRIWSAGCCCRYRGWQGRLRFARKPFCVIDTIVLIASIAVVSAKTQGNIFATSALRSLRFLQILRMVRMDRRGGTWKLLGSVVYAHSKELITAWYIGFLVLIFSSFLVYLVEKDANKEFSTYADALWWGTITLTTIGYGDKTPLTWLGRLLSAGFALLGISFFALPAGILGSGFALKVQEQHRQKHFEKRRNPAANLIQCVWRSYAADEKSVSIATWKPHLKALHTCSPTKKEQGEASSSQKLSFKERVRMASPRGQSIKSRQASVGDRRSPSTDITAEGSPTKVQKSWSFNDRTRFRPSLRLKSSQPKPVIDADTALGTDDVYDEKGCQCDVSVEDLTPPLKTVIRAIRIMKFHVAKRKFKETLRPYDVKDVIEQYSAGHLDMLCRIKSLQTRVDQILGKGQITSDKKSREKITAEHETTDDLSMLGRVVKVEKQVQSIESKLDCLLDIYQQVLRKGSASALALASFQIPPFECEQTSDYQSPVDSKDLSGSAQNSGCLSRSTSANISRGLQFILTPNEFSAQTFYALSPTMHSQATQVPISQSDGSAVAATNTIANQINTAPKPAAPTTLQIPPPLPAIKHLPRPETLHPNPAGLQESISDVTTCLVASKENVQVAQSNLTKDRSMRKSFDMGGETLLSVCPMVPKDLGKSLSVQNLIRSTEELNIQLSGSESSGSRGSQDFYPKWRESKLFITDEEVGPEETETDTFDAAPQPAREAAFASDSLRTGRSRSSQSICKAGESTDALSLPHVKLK

In the case of C#CCN(Cc1ccc(F)cc1)c1ccc(NC(=O)OCC)c(NC(=O)OCC)c1, the Ratio [1] is reported as 5.68, the Ratio [2] is reported as 3.2 and the Activity [3] is reported as “Dose-dependent effect”. For the same molecule, the EC50 [4] was 890 nM, the Activity [5] was “inactive” and the Ratio [6] was 0.8. It also gave a Ratio [7] of 1.7, a Ratio [8] of 6.6 and a Ratio [9] of 4.8. For the same molecule, the Activity [10] was “inactive”.
